Experimental data published in ChEMBL document CHEMBL1134534, “Phenylpiperazinylalkylamino substituted pyridazinones as potent alpha(1) adrenoceptor antagonists” (J Med Chem, 2001).
Active and inactive are the calls of the source. No cut-off for these calls is given here.

How the values were obtained:
[1] = biological target: T1, Alpha-1D adrenergic receptor (Homo sapiens, UniProt P25100); assay: Binding affinity towards human cloned alpha-1D-adrenoceptor using [3H]prazosin as radioligand
T1 sequence (P25100 whole entry): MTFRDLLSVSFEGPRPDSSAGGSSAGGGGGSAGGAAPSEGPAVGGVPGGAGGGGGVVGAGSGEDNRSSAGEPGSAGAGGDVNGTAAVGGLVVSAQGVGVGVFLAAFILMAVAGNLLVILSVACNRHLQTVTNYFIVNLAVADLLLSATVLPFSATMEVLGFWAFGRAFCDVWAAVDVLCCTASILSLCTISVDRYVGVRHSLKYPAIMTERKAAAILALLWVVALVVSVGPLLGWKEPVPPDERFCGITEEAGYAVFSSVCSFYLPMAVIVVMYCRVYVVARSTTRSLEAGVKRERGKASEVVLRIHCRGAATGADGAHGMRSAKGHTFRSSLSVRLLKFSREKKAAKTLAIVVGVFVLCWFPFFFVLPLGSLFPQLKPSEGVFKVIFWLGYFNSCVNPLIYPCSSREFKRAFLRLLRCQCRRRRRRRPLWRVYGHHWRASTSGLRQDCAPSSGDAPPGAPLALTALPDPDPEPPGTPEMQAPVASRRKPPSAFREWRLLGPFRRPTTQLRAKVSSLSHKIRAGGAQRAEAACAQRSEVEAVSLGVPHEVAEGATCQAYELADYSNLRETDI

[2] = biological target: T2, 5-hydroxytryptamine receptor 1A (Homo sapiens, UniProt P08908); assay: Binding affinity towards human cloned 5-hydroxytryptamine 1A receptor using [3H]8-OH-DPAT as radioligand
T2 sequence (P08908 whole entry): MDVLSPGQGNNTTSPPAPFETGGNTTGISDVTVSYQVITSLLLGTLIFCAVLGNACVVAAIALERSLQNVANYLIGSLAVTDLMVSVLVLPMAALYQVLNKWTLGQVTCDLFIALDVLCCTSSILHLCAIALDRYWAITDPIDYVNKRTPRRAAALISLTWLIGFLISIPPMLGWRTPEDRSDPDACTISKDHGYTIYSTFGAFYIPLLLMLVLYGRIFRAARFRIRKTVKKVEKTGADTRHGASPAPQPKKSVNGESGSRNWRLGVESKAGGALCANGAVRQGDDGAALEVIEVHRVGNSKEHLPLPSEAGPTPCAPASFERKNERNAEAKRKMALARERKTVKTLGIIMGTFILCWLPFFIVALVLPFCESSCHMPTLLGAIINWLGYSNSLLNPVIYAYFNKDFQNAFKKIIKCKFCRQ

[3] = biological target: T3, Alpha-1A adrenergic receptor (Homo sapiens, UniProt P35348); assay: Binding affinity towards human cloned alpha-1A-adrenoceptor using [3H]prazosin as radioligand
T3 sequence (P35348 whole entry): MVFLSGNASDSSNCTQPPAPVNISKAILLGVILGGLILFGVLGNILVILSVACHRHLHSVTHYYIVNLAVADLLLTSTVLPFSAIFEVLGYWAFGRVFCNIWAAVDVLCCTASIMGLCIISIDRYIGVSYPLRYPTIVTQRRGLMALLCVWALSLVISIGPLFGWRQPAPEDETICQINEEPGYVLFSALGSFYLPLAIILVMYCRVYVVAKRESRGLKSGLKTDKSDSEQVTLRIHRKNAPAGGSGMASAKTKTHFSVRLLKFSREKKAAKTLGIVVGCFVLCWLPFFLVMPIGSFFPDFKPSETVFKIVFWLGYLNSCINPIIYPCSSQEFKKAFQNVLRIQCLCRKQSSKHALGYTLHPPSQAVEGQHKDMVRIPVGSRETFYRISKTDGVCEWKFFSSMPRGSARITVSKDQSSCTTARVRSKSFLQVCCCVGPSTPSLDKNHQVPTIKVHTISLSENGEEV

[4] = biological target: T4, Alpha-1B adrenergic receptor (Homo sapiens, UniProt P35368); assay: Binding affinity towards human cloned alpha-1B-adrenoceptor using [3H]prazosin as radioligand
T4 sequence (P35368 whole entry): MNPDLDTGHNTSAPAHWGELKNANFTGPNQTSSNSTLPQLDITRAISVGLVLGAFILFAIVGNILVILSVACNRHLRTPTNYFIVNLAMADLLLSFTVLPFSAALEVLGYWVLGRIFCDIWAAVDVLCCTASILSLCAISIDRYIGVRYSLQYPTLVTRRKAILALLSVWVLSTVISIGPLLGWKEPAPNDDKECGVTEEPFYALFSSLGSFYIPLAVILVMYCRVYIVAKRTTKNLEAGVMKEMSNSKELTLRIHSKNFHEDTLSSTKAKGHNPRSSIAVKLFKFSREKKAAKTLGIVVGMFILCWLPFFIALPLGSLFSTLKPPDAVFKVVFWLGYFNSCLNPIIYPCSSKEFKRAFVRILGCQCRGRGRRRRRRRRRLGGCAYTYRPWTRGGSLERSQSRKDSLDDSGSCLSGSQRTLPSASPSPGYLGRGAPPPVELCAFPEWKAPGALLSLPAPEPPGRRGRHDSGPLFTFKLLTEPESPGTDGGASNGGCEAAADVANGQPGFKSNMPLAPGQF

[5] = biological target: T2, 5-hydroxytryptamine receptor 1A; assay: Ability to influence the binding of [35S]GTP-gamma-S, to HeLa cell membranes expressing the human 5-hydroxytryptamine 1A receptor; format: functional
In short: (§1)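 Membranes from HeLa cells stably expressing human 5-HT1A, in 20 mM HEPES, 3 mM MgSO4, 120 mM NaCl pH 7.4. Preincubated 20 min at 30 °C with 30 µM GDP and compound (100 µM to 0.1 nM), then [35S]GTPγS (150–250 pM) added for a further 30 min at 30 °C. Nonspecific binding defined with 10 µM GTPγS. Filtration, scintillation counting. pEC50 from nonlinear curve fit; 2–3 experiments.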

[6] = biological target: T5, Alpha-1D adrenergic receptor (Homo sapiens) (UniProt P25100); assay: Experimental binding affinity for alpha-1D-adrenergic receptor
T5 sequence (whole entry): T1 sequence (P25100 whole entry)
In short: (§2)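 Membranes (30 µg protein) from CHO cells stably transfected with each human α1 subtype. Nonspecific binding defined with 10 µM phentolamine. Filtration. IC50 from curve fit, converted to Ki by Cheng–Prusoff. Triplicates; 2–3 experiments.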

[7] = biological target: T6, Alpha-1A adrenergic receptor (Homo sapiens) (UniProt P35348); assay: Experimental binding affinity for alpha-1A-adrenergic receptor; in short: as §2
T6 sequence (whole entry): T3 sequence (P35348 whole entry)

[8] = biological target: T7, Alpha-1B adrenergic receptor (Homo sapiens) (UniProt P35368); assay: Experimental binding affinity for alpha-1B-adrenergic receptor; in short: as §2
T7 sequence (whole entry): T4 sequence (P35368 whole entry)

[9] = biological target: T8, 5-hydroxytryptamine receptor 1A (Homo sapiens) (UniProt P08908); assay: Percent of maximum effect on binding of [35S]GTP-gamma-S, to HeLa cell membranes expressing the human 5-hydroxytryptamine 1A receptor; format: functional
T8 sequence (whole entry): T2 sequence (P08908 whole entry)
In short: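 [35S]GTPγS binding on human 5-HT1A-expressing HeLa membranes, with 30 µM GDP, compound 100 µM–0.1 nM, 20 min then 30 min at 30 °C. Stimulation given as percent increase over basal, with the maximal 5-HT response set to 100%. Emax taken from the nonlinear curve fit; 2–3 experiments.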

[10] = biological target: T8, 5-hydroxytryptamine receptor 1A (Homo sapiens); assay: Ability to influence the binding of [35S]GTP-gamma-S, to HeLa cell membranes expressing the human 5-hydroxytryptamine 1A receptor; Not active; format: functional; in short: as §1

Structure (SMILES) | Ki [1] [nM] | Ki [2] [nM] | Ki [3] [nM] | Ki [4] [nM] | EC50 [5] [nM] | pK1d [6] | pK1a [7] | pK1b [8] | Effect [9] [%] | NA [10]
COc1ccccc1N1CCN(CCCNc2c(C(C)=O)c(C)nn(C)c2=O)CC1 | 34.5 | 1.48 | 0.89 | 53.4 | 1.58 | 7.46 | 9.09 | 7.27 | 17 | –
COc1ccc(Cl)cc1N1CCN(CCNc2cc(-c3ccccc3)nn(C)c2=O)CC1 | 1.07 | 322 | 1 | 1.76 | – | 8.97 | 9 | 8.75 | – | –
COc1ccccc1N1CCN(c2c(C(C)=O)c(-c3ccccc3)nn(C)c2=O)CC1 | > 10000 | > 1000 | 163 | 259 | – | 5 | 6.79 | 6.59 | – | –
COc1ccccc1N1CCN(CCNc2cc(-c3ccccc3)nn(C)c2=O)CC1 | 11.8 | 14 | 0.22 | 2.01 | – | 7.93 | 9.66 | 8.7 | – | –
COc1ccc(Cl)cc1N1CCN(CCCNc2c(C(C)=O)c(C)nn(C)c2=O)CC1 | 5.34 | 11.2 | 0.53 | 8.04 | – | 8.27 | 9.29 | 8.1 | – | –
COc1ccccc1N1CCN(CCCNc2c(C(C)=O)c(-c3ccccc3)nn(C)c2=O)CC1 | 4.32 | 134 | 1.51 | 20.3 | – | 8.37 | 8.82 | 7.69 | – | –
COc1ccccc1N1CCN(CCNc2c(C(=O)C(C)C)c(-c3ccccc3)nn(C)c2=O)CC1 | 0.43 | 10.2 | 0.18 | 0.64 | – | 9.37 | 9.74 | 9.19 | – | inactive
COc1ccc(Cl)cc1N1CCN(CCCCNc2c(C(C)=O)c(C)nn(C)c2=O)CC1 | 5.96 | 1.39 | 2.99 | 49.1 | – | 8.3 | 8.52 | 7.39 | – | –
CC(=O)c1c(-c2ccccc2)nn(C)c(=O)c1NCCN1CCN(c2ccccc2Cl)CC1 | 0.25 | 11.6 | 0.3 | 0.75 | – | 9.6 | 9.52 | 9.12 | – | –
COc1ccc(Cl)cc1N1CCN(CCNc2c(C(C)=O)c(-c3ccccc3)nn(C)c2=O)CC1 | 0.41 | 76.2 | 0.28 | 3.95 | – | 9.39 | 9.55 | 8.4 | – | –
CCCN(CCC)C1CCc2cccc(O)c2C1 (centres undefined) [8-OH-DPAT] | – | – | – | 5980 | – | – | – | – | 100 | –
COc1ccc(Cl)cc1N1CCN(CCCNc2c(C(C)=O)c(-c3ccccc3)nn(C)c2=O)CC1 | 3.92 | 1000 | 0.44 | 1.44 | – | 8.41 | 8.64 | 8.85 | – | –
CC(=O)c1c(-c2ccccc2)nn(C)c(=O)c1NCCN1CCN(c2ccccc2F)CC1 | 0.49 | 24.1 | 0.32 | 3.77 | – | 9.31 | 9.49 | 8.42 | – | –
COc1ccccc1N1CCN(CCNc2c(C(C)=O)c(-c3ccccc3)nn(C)c2=O)CC1 | 0.13 | 2.47 | 0.63 | 3.29 | – | 9.89 | 9.46 | 8.48 | – | inactive
CCC(=O)c1c(-c2ccccc2)nn(C)c(=O)c1NCCN1CCN(c2ccccc2OC)CC1 | 0.25 | 4.06 | 0.19 | 1.45 | 2.51 | 9.6 | 9.72 | 8.84 | 19 | –
COc1ccccc1N1CCN(CCCNc2cc(-c3ccccc3)nn(C)c2=O)CC1 | 11.8 | 127 | 2.59 | 5.51 | – | 7.93 | 8.59 | 8.26 | – | –
COc1ccccc1N1CCN(CCNc2cc(C)nn(C)c2=O)CC1 | 17.7 | 32.1 | 18.6 | 33.1 | – | 7.75 | 7.73 | 7.48 | – | –
COc1ccccc1N1CCN(CCNc2c(C(C)=O)c(C)nn(C)c2=O)CC1 | 3.2 | 13 | 2.29 | 49.8 | – | 8.5 | 8.64 | 7.3 | – | –
COc1ccc(Cl)cc1N1CCN(CCCNc2cc(-c3ccccc3)nn(C)c2=O)CC1 | 2.92 | > 1000 | 2 | 2.01 | – | 8.53 | 8.7 | 8.7 | – | –
